Calls of active or inactive are those of the source.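 The calls were made as follows: active = inhibition at 30 µM, averaged over replicates, above 50% in every run; inconclusive = inhibition above 50% in some runs but not others; inactive = inhibition at most 50% in every run.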

This assay relates to human washed platelets, PMA-induced P-selectin, flow cytometry. Nature of the assay: inhibitors of PMA-stimulated platelet P-selectin exposure, confirmation, selectivity assay, cell-based, fluorescence, flow cytometry, platelets (AID 2529). To be noted: at 30 µM, stronger effect = higher value. Put shortly: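 Test system: platelets. Doses: single compound dose of 30 µM. Times: compound pre-treatment 20 min, PMA stimulation 15 min, antibody labeling 20 min. Measured by: flow cytometry, PE anti-P-selectin.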
On the technique in general: Flow cytometry measures light scatter and fluorescence of single cells or particles in a stream.

On to `O=C(Nc1cccc(NC(=O)c2ccccc2Cl)c1)c1ccco1`, for which the inhibition is 17% (inactive). The inhibition (measured here: second run average inhibition) stood at 8%.

On to `CCCC(=O)Nc1cccc(NC(=O)c2ccccc2Br)c1`, for which the inhibition was 13% (inactive).

Broadly, the inhibition is the change of the read-out against control, counted positive when it falls.

Source of the values: PubChem BioAssay AID2529 (Broad Institute, 2010).
